From ChEMBL document CHEMBL2040734, “Benzothiazoles: search for anticancer agents” (2012)

Columns and labels:
Type in all cases: functional
[1] = tested on: PC-3; assay: Cytotoxicity against human PC3 cells assessed as cell growth at 0.01 uM after 48 hrs by sulforhodamine B assay; conditions: PC-3, 48 h, read-out: Activity
[2] = tested on: SNB-19; assay: Cytotoxicity against human SNB19 cells assessed as cell growth at 0.1 uM after 48 hrs by sulforhodamine B assay; conditions: SNB-19, 48 h, read-out: Activity
[3] = tested on: SK-MEL-2; assay: Cytotoxicity against human SK-MEL-2 cells assessed as cell growth at 0.1 uM after 48 hrs by sulforhodamine B assay; conditions: SK-MEL-2, 48 h, read-out: Activity
[4] = tested on: IGROV-1; assay: Cytotoxicity against human IGROV1 cells assessed as cell growth at 0.1 uM after 48 hrs by sulforhodamine B assay; conditions: IGROV-1, 48 h, read-out: Activity
[5] = tested on: KM12; assay: Cytotoxicity against human KM12 cells assessed as cell growth at 100 uM after 48 hrs by sulforhodamine B assay; conditions: KM12, 48 h, read-out: Activity
[6] = tested on: NCI/ADR-RES; assay: Cytotoxicity against human NCI/ADR-RES cells assessed as cell growth at 100 uM after 48 hrs by sulforhodamine B assay; conditions: read-out: Activity
[7] = tested on: CAKI-1; assay: Cytotoxicity against human Caki1 cells assessed as cell growth at 100 uM after 48 hrs by sulforhodamine B assay; conditions: CAKI-1, 48 h, read-out: Activity
How it was run: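 NCI-60 five-dose screen. Cells were grown in RPMI 1640 with 5% FBS and 2 mM L-glutamine and preincubated 24 h. Compound (DMSO stock) was tested at 0.01, 0.1, 1, 10 and 100 µM for 48 h at 37 °C. Cells were fixed in situ with cold TCA (final 10%) and stained with 0.4% SRB. A515 was read, and percent growth was calculated against time-zero and control plates.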

[8] = tested on: PC-3; assay: Cytotoxicity against human PC3 cells assessed as cell growth at 0.1 uM after 48 hrs by sulforhodamine B assay; conditions: PC-3, 48 h, read-out: Activity
[9] = tested on: EKVX; assay: Cytotoxicity against human EKVX cells assessed as cell growth at 1 uM after 48 hrs by sulforhodamine B assay; conditions: read-out: Activity
How it was run: (§1)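 Five-dose NCI panel run at 0.01, 0.1, 1, 10 and 100 µM. Cells were in RPMI 1640 with 5% FBS and 2 mM L-glutamine, seeded at 5000–40,000 cells/well and pre-incubated 24 h. Drug was diluted from a DMSO stock into medium with 50 µg/ml gentamicin. Exposure was 48 h at 37 °C, 5% CO2. Cells were fixed with cold TCA and stained with 0.4% SRB, read at 515 nm. Percent growth came from time-zero, control and test absorbances.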

[10] = tested on: RXF 393; assay: Cytotoxicity against human RXF393 cells assessed as cell growth at 1 uM after 48 hrs by sulforhodamine B assay; conditions: RXF 393, 48 h, read-out: Activity
[11] = tested on: SN12C; assay: Cytotoxicity against human SN12C cells assessed as cell growth at 1 uM after 48 hrs by sulforhodamine B assay; conditions: read-out: Activity
[12] = tested on: UO-31; assay: Cytotoxicity against human UO31 cells assessed as cell growth at 1 uM after 48 hrs by sulforhodamine B assay; conditions: UO-31, 48 h, read-out: Activity
[13] = tested on: MCF7; assay: Cytotoxicity against human MCF7 cells assessed as cell growth at 1 uM after 48 hrs by sulforhodamine B assay; conditions: MCF7, 48 h, read-out: Activity
[14] = tested on: CCRF-CEM; assay: Cytotoxicity against human CCRF-CEM cells assessed as cell growth at 10 uM after 48 hrs by sulforhodamine B assay; conditions: read-out: Activity
How it was run: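 CCRF-CEM suspension leukemia cells in RPMI 1640 with 5% FBS and 2 mM L-glutamine, plated 24 h before dosing. Five concentrations (0.01–100 µM) were applied from a DMSO stock for 48 h at 37 °C. Settled cells were fixed with 80% TCA (final 16%) and stained with SRB, with read-out at 515 nm. Percent growth was derived from time-zero and control absorbances.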

[15] = tested on: RPMI-8226; assay: Cytotoxicity against human RPMI8226 cells assessed as cell growth at 10 uM after 48 hrs by sulforhodamine B assay; conditions: RPMI-8226, 48 h, read-out: Activity
[16] = tested on: OVCAR-3; assay: Cytotoxicity against human OVCAR3 cells assessed as cell growth at 10 '-5 M after 48 hrs by sulforhodamine B assay; conditions: OVCAR-3, 48 h, read-out: Activity
[17] = tested on: NCI/ADR-RES; assay: Cytotoxicity against human NCI/ADR-RES cells assessed as cell growth at 10 '-5 M after 48 hrs by sulforhodamine B assay; conditions: read-out: Activity
[18] = Cytotoxicity against human Hs 578T cells assessed as cell growth at 10 '-5 M after 48 hrs by sulforhodamine B assay; conditions: read-out: Activity
How it was run: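 Primary one-dose screen across the NCI 60-line panel at 10 µM. Cells were grown in RPMI 1640 with 5% FBS and 2 mM L-glutamine and held 24 h before drug. Drug was diluted from a DMSO concentrate. Exposure was 48 h at 37 °C, 5% CO2. Cells were fixed with TCA and stained with SRB, with absorbance read at 515 nm. Percent growth was calculated against time-zero and untreated control.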

[19] = tested on: BT-549; assay: Cytotoxicity against human BT549 cells assessed as cell growth at 10 '-5 M after 48 hrs by sulforhodamine B assay; conditions: BT-549, 48 h, read-out: Activity
How it was run: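 Primary NCI-60 single-dose screen at 10 µM. Cells were grown in RPMI 1640 with 5% FBS and 2 mM L-glutamine and plated 24 h before drug addition. Compound was solubilized in DMSO, then exposed for 48 h at 37 °C under 5% CO2. Cells were TCA-fixed and stained with SRB, and absorbance was read at 515 nm. Growth was expressed relative to time-zero and untreated controls.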

[20] = tested on: HOP-62; assay: Growth inhibition of human HOP62 cells after 48 hrs by sulforhodamine B assay; conditions: HOP-62, 48 h; for CC50: read-out: LC50 (the source's name)
How it was run: (§2)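 Adherent NCI-60 lines were grown in RPMI 1640 with 5% FBS and 2 mM L-glutamine, plated at 5000–40,000 cells/well and preincubated 24 h. They were then exposed to five concentrations (0.01–100 µM, from a DMSO stock) for 48 h at 37 °C, 5% CO2. Cells were fixed with cold TCA (10% final, 60 min, 4 °C) and stained with 0.4% SRB. Dye was solubilized in 10 mM Tris base and A515 read. GI50 was derived from time-zero, control and treated absorbances.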

[21] = tested on: SW-620; assay: Growth inhibition of human SW620 cells after 48 hrs by sulforhodamine B assay; conditions: SW-620, 48 h; for CC50: read-out: LC50 (the source's name); how it was run: as §2
[22] = tested on: SK-OV-3; assay: Growth inhibition of human SKOV3 cells after 48 hrs by sulforhodamine B assay; conditions: SK-OV-3, 48 h; how it was run: as §2
[23] = tested on: CAKI-1; assay: Growth inhibition of human Caki1 cells after 48 hrs by sulforhodamine B assay; conditions: CAKI-1, 48 h; for CC50: read-out: LC50 (the source's name); how it was run: as §2
[24] = tested on: HCT-15; assay: Cytotoxicity against human HCT15 cells assessed as cell growth at 0.01 uM after 48 hrs by sulforhodamine B assay; conditions: HCT-15, 48 h, read-out: Activity; how it was run: as §1
[25] = tested on: OVCAR-5; assay: Cytotoxicity against human OVCAR5 cells assessed as cell growth at 0.01 uM after 48 hrs by sulforhodamine B assay; conditions: OVCAR-5, 48 h, read-out: Activity

| Compound | growth at 0.01 µM [1] | growth at 0.1 µM [2] | growth at 0.1 µM [3] | growth at 0.1 µM [4] | growth at 100 µM [5] | growth at 100 µM [6] | growth at 100 µM [7] | growth at 0.1 µM [8] | growth at 1 µM [9] | growth at 1 µM [10] | growth at 1 µM [11] | growth at 1 µM [12] | growth at 1 µM [13] | growth at 10 µM [14] | growth at 10 µM [15] | growth at 10 µM [16] | growth at 10 µM [17] | growth at 10 µM [18] | growth at 10 µM [19] | GI50 [20] | also measured |
| --- | --- | --- | --- | --- | --- | --- | --- | --- | --- | --- | --- | --- | --- | --- | --- | --- | --- | --- | --- | --- | --- |
| Cc1ccc2nc(Nc3c(C)cccc3C)sc2c1 | 102% | 87% | 99% | 108% | 48% | 46% | 42% | 94% | 62% | 52% | 65% | 73% | 53% | 58% | 55% | 18.7% | 4.04% | 54.1% | 37.1% | 3.86 µM | TGI [20]: > 100 µM; CC50 [20]: > 100 µM; GI50 [21]: 0.949 µM; TGI [21]: > 100 µM; CC50 [21]: > 100 µM; LC50 [22]: > 100 µM; TGI [22]: > 100 µM; GI50 [23]: 0.564 µM; TGI [23]: > 100 µM; CC50 [23]: > 100 µM; growth at 0.01 µM [24]: 95%; growth at 0.01 µM [25]: 93% |
| Clc1cccc(Cl)c1Nc1nc2cccc(Cl)c2s1 | 96% | 90% | 88% | 103% | -98% | -55% | -75% | 81% | 15% | 45% | 46% | 26% | 46% | -34% | -19% | -61.4% | -37.3% | -11.4% | -67.8% | 1.27 µM | TGI [20]: 2.62 µM; CC50 [20]: 5.38 µM; GI50 [21]: 1.32 µM; TGI [21]: 2.78 µM; CC50 [21]: 5.86 µM; GI50 [22]: 1.6 µM; LC50 [22]: 5.95 µM; TGI [22]: 3.08 µM; GI50 [23]: 0.259 µM; TGI [23]: 1.46 µM; CC50 [23]: 4.23 µM; growth at 0.01 µM [24]: 93%; growth at 0.01 µM [25]: 102% |
